Assay results reported in ChEMBL document CHEMBL3112425, “Design, synthesis, and structure-activity relationship studies of a potent PACE4 inhibitor” (J Med Chem, 2014).
Peptide text beside a SMILES is read from it. * marks the point of attachment. X1 = N=C(N)NC/C=C/CN*

Columns and labels:
[1] = target: T1, Neuroendocrine convertase 2 (Homo sapiens, UniProt P16519); test: Inhibition of human PC2 expressed in drosophila schneider 2 cells using pyroGlu-Arg-Thr-Lys-Arg-AMC as substrate after 1 hr
T1 sequence (P16519 whole entry): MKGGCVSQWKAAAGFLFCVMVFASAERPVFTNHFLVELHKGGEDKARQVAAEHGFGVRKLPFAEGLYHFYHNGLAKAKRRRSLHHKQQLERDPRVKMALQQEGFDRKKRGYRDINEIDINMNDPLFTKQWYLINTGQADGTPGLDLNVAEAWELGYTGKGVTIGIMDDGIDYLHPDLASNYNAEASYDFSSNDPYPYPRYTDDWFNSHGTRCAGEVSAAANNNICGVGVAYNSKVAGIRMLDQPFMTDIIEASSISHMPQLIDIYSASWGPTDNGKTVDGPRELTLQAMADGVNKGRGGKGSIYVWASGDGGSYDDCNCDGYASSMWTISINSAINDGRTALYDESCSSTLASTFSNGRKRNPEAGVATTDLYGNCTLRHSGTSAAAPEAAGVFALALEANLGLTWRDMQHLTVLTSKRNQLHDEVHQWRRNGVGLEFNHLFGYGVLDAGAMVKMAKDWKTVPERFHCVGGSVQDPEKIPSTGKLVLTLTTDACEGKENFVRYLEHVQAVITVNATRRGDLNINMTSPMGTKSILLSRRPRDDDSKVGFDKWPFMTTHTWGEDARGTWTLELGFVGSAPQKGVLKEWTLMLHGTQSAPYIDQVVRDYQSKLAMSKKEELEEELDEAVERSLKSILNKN
In short: (§1)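 Human enzymes were expressed in Drosophila S2 cells and purified. Fluorogenic pyroGlu-RTKR-AMC was used at fixed concentration with varied inhibitor, 37 °C over 1 h. Buffers: furin, 100 mM Hepes pH 7.5, 1 mM CaCl2, 1 mM β-mercaptoethanol, 1.8 mg/mL BSA; PACE4 and PC7, 20 mM Bis-Tris pH 6.5, 1 mM CaCl2, 1.8 mg/mL BSA; PC2, same buffer at pH 5.7. Ki from IC50 (Cheng–Prusoff), or apparent Ki (Morrison) for tight binders. Triplicate, mean ± SD.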

[2] = Half life in CD-1 mouse plasma at 0.5 ug/uL by RP-HPLC analysis; type: ADME, cell-free
In short: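 Peptides at 0.5 μg/μL were incubated at 37 °C in heparinized plasma pooled from mixed-sex CD1 mice. At each time point the reaction was stopped with 1 M guanidinium-HCl, then acetonitrile, and proteins were spun out. Supernatant peptide AUC (RP-HPLC) was compared with non-incubated samples. Half-life came from a one-phase decay fit. Run ≥3 times, duplicate per time point.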

PC-3 = test: Cytotoxicity against human PC3 cells after 72 hrs by MTT assay; type: functional, cell-based; settings: PC-3, 72 h
In short: (§2)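 Prostate cancer cells were kept in RPMI 1640 at 37 °C, 5% CO2, with 5% FBS for DU145 and 10% FBS for LNCaP and PC3. After 24 h, medium was changed and peptides added at various concentrations, up to 350 μM. Viability was read by MTT after 72 h treatment. IC50 from dose–response curves, triplicate, mean ± SEM.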

DU-145 = test: Cytotoxicity against human DU145 cells after 72 hrs by MTT assay; type: functional, cell-based; settings: DU-145, 72 h; in short: as §2
Furin = Furin (Homo sapiens, UniProt P09958); test: Inhibition of human recombinant furin expressed in drosophila schneider 2 cells using pyroGlu-Arg-Thr-Lys-Arg-AMC as substrate after 1 hr; in short: as §1
[3] = target: T2, Proprotein convertase subtilisin/kexin type 6 (Homo sapiens, UniProt P29122); test: Inhibition of human recombinant PACE4 expressed in drosophila schneider 2 cells using pyroGlu-Arg-Thr-Lys-Arg-AMC as substrate after 1 hr; in short: as §1
T2 sequence (P29122 whole entry): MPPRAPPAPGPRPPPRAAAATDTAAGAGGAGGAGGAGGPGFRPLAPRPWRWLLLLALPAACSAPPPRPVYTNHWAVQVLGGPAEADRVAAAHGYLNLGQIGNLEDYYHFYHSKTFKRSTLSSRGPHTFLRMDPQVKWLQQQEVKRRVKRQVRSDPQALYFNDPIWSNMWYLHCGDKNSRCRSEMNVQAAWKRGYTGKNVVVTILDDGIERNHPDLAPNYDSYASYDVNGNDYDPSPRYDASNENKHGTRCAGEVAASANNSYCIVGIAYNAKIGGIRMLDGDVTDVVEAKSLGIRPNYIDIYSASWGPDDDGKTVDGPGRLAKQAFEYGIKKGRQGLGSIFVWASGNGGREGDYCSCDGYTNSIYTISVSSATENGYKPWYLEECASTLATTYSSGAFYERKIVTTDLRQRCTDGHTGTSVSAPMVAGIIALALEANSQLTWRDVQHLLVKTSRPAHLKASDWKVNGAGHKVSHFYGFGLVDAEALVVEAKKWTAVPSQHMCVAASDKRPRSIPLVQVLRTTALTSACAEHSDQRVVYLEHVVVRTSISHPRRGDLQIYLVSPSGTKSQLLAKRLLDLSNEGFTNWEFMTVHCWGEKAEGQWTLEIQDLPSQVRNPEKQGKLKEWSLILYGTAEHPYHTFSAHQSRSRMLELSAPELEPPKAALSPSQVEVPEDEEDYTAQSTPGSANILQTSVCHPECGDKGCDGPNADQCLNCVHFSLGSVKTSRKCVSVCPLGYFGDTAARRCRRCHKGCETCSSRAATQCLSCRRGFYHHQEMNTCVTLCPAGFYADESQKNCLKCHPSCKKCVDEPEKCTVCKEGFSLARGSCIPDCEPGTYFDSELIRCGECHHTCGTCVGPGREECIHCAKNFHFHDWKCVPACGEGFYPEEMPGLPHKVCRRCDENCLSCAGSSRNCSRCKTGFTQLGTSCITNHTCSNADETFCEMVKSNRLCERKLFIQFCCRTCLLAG

Plasma = test: Drug degradation in CD-1 mouse plasma at 0.5 ug/uL after 30 mins by MALDI-TOF MS analysis; type: ADME, cell-free; settings: 0.5 h
In short: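 For fragment mapping, 100 μg peptide was incubated in murine plasma at 37 °C. At each time point, plasma samples were quenched with 3% TFA. Proteins were precipitated with 2 volumes acetonitrile and centrifuged at 17 000g. Supernatants were analyzed by MALDI-TOF MS for C-terminally truncated fragments.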

Furin, sequence (P09958 whole entry): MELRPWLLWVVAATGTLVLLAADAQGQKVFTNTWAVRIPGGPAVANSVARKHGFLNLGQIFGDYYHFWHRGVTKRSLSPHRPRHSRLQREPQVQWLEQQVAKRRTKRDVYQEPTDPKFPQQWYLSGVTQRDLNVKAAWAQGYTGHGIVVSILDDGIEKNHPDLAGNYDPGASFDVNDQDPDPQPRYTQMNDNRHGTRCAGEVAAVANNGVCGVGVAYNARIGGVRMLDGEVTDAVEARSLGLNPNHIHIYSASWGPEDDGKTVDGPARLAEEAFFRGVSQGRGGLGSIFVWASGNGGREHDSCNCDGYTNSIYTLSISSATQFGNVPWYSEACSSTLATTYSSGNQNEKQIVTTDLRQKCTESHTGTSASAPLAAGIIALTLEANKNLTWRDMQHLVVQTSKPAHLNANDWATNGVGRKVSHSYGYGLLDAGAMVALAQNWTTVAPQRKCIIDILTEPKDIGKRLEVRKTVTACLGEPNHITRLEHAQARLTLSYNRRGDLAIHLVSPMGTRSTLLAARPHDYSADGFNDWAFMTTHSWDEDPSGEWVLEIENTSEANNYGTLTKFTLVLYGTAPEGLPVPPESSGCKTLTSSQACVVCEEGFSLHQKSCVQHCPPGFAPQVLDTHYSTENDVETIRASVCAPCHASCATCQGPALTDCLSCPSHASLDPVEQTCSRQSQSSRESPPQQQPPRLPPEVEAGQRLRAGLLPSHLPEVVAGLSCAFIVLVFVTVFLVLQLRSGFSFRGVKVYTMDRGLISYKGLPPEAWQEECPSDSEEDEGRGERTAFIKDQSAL

Work on CC(=O)N[C@@H](CC(C)C)C(=O)N[C@@H](CC(C)C)C(=O)N[C@@H](CC(C)C)C(=O)N[C@@H](CC(C)C)C(=O)N[C@@H](CCCNC(=N)N)C(=O)N[C@H](C(=O)N[C@@H](CCCCN)C(=O)NC/C=C/CNC(=N)N)C(C)C (Ac-LLLLRVK-X1) yielded a Ki [1] of 1.7 nM, a half-life at 0.5 ug/uL [2] of 7.2 h and an IC50 (PC-3) of 200000 nM. The IC50 (DU-145) was 90000 nM, the Ki (Furin) was 27 nM and the Ki [3] was 5.3 nM. The Stability (Plasma) was “Unstable”.
